Results: ChEMBL document CHEMBL1125594 (J Med Chem, 1991)

Tests used:
Nucleic Acid [1] = assay: Antitumor potency on human breast MCF-7 cell lines.; format: functional, cell-based; settings: MCF7
How it was run: (§1)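 Human lines kept in RPMI-1640 with 5% FBS, L-glutamine and penicillin/streptomycin; seeded as single-cell suspensions at 2000 (MCF-7), 500 (WiDr) or 750 (2780) cells/well. Drugs in DMSO, serially diluted in PBS pH 7.4 in half-log steps, were added on day 2 (final DMSO ≤0.1%). Exposure 6 days at 37 °C, 5% CO2. MTT was added for 4 h, formazan dissolved in DMSO, A570 read as % of untreated control. 6 wells per concentration, ≥2 assays, IC50s averaged.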

Nucleic Acid [2] = assay: Antitumor potency on human ovarian 2780 cell lines.; format: functional; how it was run: as §1
Nucleic Acid [3] = assay: Antitumor potency on human colon WIDR cell lines.; format: functional, cell-based; how it was run: as §1
Mus musculus = organism: Mus musculus; assay: Minimum effective dose was measured against P388 leukemia in mice.; format: functional
P388 = assay: Antitumor potency on P388 leukemia cells in culture; format: functional, cell-based; settings: Mus musculus
How it was run: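 P388 cells (ATCC CCL-46) plated as a single-cell suspension at 300 cells/well. Drugs in DMSO, serially diluted in PBS pH 7.4 in half-log steps, were added on day 1 (final DMSO ≤0.1%). Exposure 6 days at 37 °C, 5% CO2. MTT was added for 4 h, formazan dissolved in DMSO, absorbance read at 570 nm as % of untreated control. 6 wells per concentration, ≥2 assays, IC50 averaged.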

CO[C@@]12C(COC(N)=O)C3=C(C(=O)C(C)=C(OCc4ccccc4)C3=O)N1CC1NC12 (some centres undefined)
IC50 (Nucleic Acid [1]): 1.43 nM | IC50 (Nucleic Acid [2]): 0.26 nM | IC50 (Nucleic Acid [3]): 0.13 nM | MED (Mus musculus): 0.24 µmol/kg | IC50 (P388): 0.018 nM

COCCOCCOC1=C(C)C(=O)C2=C(C1=O)C(COC(N)=O)[C@@]1(OC)C3NC3CN21 (some centres undefined)
IC50 (Nucleic Acid [1]): 8.22 nM | IC50 (Nucleic Acid [2]): 4.57 nM | IC50 (Nucleic Acid [3]): 4.57 nM | MED (Mus musculus): 0.11 µmol/kg | IC50 (P388): 4.1 nM

CO[C@@]12C(COC(N)=O)c3c(O)c(/N=C4\C=CC(=O)C([N+](=O)[O-])=C4)c(C)c(O)c3N1CC1NC12 (some centres undefined)
IC50 (Nucleic Acid [1]): 22.7 nM | IC50 (Nucleic Acid [2]): 10.8 nM | IC50 (Nucleic Acid [3]): 25.5 nM

CO[C@@]12C(COC(N)=O)C3=C(C(=O)C(C)=C(OC4CC4)C3=O)N1CC1NC12 (some centres undefined)
IC50 (Nucleic Acid [1]): 1.12 nM | IC50 (Nucleic Acid [2]): 0.56 nM | IC50 (Nucleic Acid [3]): 0.21 nM | MED (Mus musculus): 0.13 µmol/kg | IC50 (P388): 0.63 nM

CO[C@@]12C(COC(N)=O)C3=C(C(=O)C(C)=C(NCCc4ccccn4)C3=O)N1CC1NC12 (some centres undefined)
IC50 (Nucleic Acid [1]): 22.8 nM | IC50 (Nucleic Acid [2]): 77.4 nM | IC50 (Nucleic Acid [3]): 26.2 nM | IC50 (P388): 53.5 nM

CO[C@@]12C(COC(N)=O)C3=C(C(=O)C(C)=C(NCCc4ccco4)C3=O)N1CC1NC12 (some centres undefined)
IC50 (Nucleic Acid [1]): 36.6 nM | IC50 (Nucleic Acid [2]): 59.5 nM | IC50 (Nucleic Acid [3]): 40.3 nM | IC50 (P388): 26.6 nM

CO[C@@]12C(COC(N)=O)C3=C(C(=O)C(C)=C(Nc4ccc(I)cc4)C3=O)N1CC1NC12 (some centres undefined)
IC50 (Nucleic Acid [1]): 2.84 nM | IC50 (Nucleic Acid [2]): 1.6 nM | IC50 (Nucleic Acid [3]): 0.63 nM | IC50 (P388): 1.62 nM

CO[C@@]12C(COC(N)=O)C3=C(C(=O)C(C)=C(OCCOCCO)C3=O)N1CC1NC12 (some centres undefined)
IC50 (Nucleic Acid [1]): 80.6 nM | IC50 (Nucleic Acid [2]): 36.6 nM | IC50 (Nucleic Acid [3]): 25.8 nM | MED (Mus musculus): 0.3 µmol/kg | IC50 (P388): 18.7 nM

CO[C@@]12C(COC(N)=O)C3=C(C(=O)C(C)=C(Nc4ccc(Br)cc4)C3=O)N1CC1NC12 (some centres undefined)
IC50 (Nucleic Acid [1]): 2.66 nM | IC50 (Nucleic Acid [2]): 1.84 nM | IC50 (Nucleic Acid [3]): 1.19 nM | IC50 (P388): 1.92 nM

CO[C@@]12C(COC(N)=O)c3c(O)c(N=C4C=CC(=O)C=C4)c(C)c(O)c3N1CC1NC12 (some centres undefined)
IC50 (Nucleic Acid [1]): 16.9 nM | IC50 (Nucleic Acid [2]): 16.4 nM | IC50 (Nucleic Acid [3]): 6.3 nM | IC50 (P388): 5.86 nM

CO[C@@]12C(COC(N)=O)c3c(O)c(N=C4C=CC(=N)C=C4)c(C)c(O)c3N1CC1NC12 (some centres undefined)
IC50 (Nucleic Acid [1]): 13.1 nM | IC50 (Nucleic Acid [2]): 50 nM | IC50 (Nucleic Acid [3]): 28.8 nM | IC50 (P388): 18.8 nM

CO[C@@]12C(COC(N)=O)C3=C(C(=O)C(C)=C(OCCSSCCO)C3=O)N1CC1NC12 (some centres undefined)
IC50 (Nucleic Acid [1]): 3.92 nM | IC50 (Nucleic Acid [2]): 1.36 nM | IC50 (Nucleic Acid [3]): 1.48 nM | MED (Mus musculus): 0.026 µmol/kg | IC50 (P388): 1.87 nM

CO[C@@]12C(COC(N)=O)C3=C(C(=O)C(C)=C(OCCO)C3=O)N1CC1NC12 (some centres undefined)
IC50 (Nucleic Acid [1]): 3.69 nM | IC50 (Nucleic Acid [2]): 6.85 nM | IC50 (Nucleic Acid [3]): 4.22 nM | MED (Mus musculus): 0.017 µmol/kg | IC50 (P388): 0.71 nM

CO[C@@]12C(COC(N)=O)C3=C(C(=O)C(C)=C(OCC4CCC4)C3=O)N1CC1NC12 (some centres undefined)
IC50 (Nucleic Acid [1]): 0.21 nM | IC50 (Nucleic Acid [2]): 0.27 nM | IC50 (Nucleic Acid [3]): 0.19 nM | MED (Mus musculus): 0.99 µmol/kg | IC50 (P388): 0.41 nM

CO[C@@]12C(COC(N)=O)C3=C(C(=O)C(C)=C(OCCSc4ccccc4)C3=O)N1CC1NC12 (some centres undefined)
IC50 (Nucleic Acid [1]): 1.4 nM | IC50 (Nucleic Acid [2]): 0.53 nM | IC50 (Nucleic Acid [3]): 0.15 nM | MED (Mus musculus): 6.73 | IC50 (P388): 1.21 nM

CO[C@@]12C(COC(N)=O)C3=C(C(=O)C(C)=C(NCCCO)C3=O)N1CC1NC12 (some centres undefined)
IC50 (Nucleic Acid [1]): 132 nM | IC50 (Nucleic Acid [2]): 76.4 nM | IC50 (Nucleic Acid [3]): 102 nM | IC50 (P388): 459 nM

CO[C@@]12C(COC(N)=O)c3c(O)c(/N=C4\C=CC(=O)C(I)=C4)c(C)c(O)c3N1CC1NC12 (some centres undefined)
IC50 (Nucleic Acid [1]): 16.3 nM | IC50 (Nucleic Acid [2]): 29 nM | IC50 (Nucleic Acid [3]): 6.52 nM

CO[C@@]12C(COC(N)=O)C3=C(C(=O)C(C)=C(Nc4cccc(I)c4)C3=O)N1CC1NC12 (some centres undefined)
IC50 (Nucleic Acid [1]): 1.87 nM | IC50 (Nucleic Acid [2]): 1.68 nM | IC50 (Nucleic Acid [3]): 0.21 nM | IC50 (P388): 1.42 nM

CO[C@@]12C(COC(N)=O)C3=C(C(=O)C(C)=C(Nc4ccccc4)C3=O)N1CC1NC12 (some centres undefined)
IC50 (Nucleic Acid [1]): 1.32 nM | IC50 (Nucleic Acid [2]): 2.6 nM | IC50 (Nucleic Acid [3]): 1.09 nM | IC50 (P388): 1.71 nM

CO[C@@]12C(COC(N)=O)C3=C(C(=O)C(C)=C(Nc4ccc5[nH]ccc5c4)C3=O)N1CC1NC12 (some centres undefined)
IC50 (Nucleic Acid [1]): 1.1 nM | IC50 (Nucleic Acid [2]): 3.1 nM | IC50 (Nucleic Acid [3]): 1.07 nM

CO[C@@]12C(COC(N)=O)C3=C(C(=O)C(C)=C(OCCOc4ccccc4)C3=O)N1CC1NC12 (some centres undefined)
IC50 (Nucleic Acid [1]): 0.72 nM | IC50 (Nucleic Acid [2]): 0.16 nM | IC50 (Nucleic Acid [3]): 0.12 nM | MED (Mus musculus): 3.5 µmol/kg | IC50 (P388): 0.082 nM

C#CCNC1=C(C)C(=O)C2=C(C1=O)C(COC(N)=O)[C@@]1(OC)C3NC3CN21 (some centres undefined)
IC50 (Nucleic Acid [1]): 4.4 nM | IC50 (Nucleic Acid [2]): 2.1 nM | IC50 (Nucleic Acid [3]): 3.9 nM | IC50 (P388): 9.7 nM

CO[C@@]12C(COC(N)=O)c3c(O)c(/N=C4/C=CN=N4)c(C)c(O)c3N1CC1NC12 (some centres undefined)
IC50 (Nucleic Acid [1]): 72.4 nM | IC50 (Nucleic Acid [2]): 38.5 nM | IC50 (Nucleic Acid [3]): 13 nM | IC50 (P388): 15.5 nM

CO[C@@]12C(COC(N)=O)C3=C(C(=O)C(C)=C(OCC4CC4)C3=O)N1CC1NC12 (some centres undefined)
IC50 (Nucleic Acid [1]): 0.51 nM | IC50 (Nucleic Acid [2]): 0.45 nM | IC50 (Nucleic Acid [3]): 0.16 nM | MED (Mus musculus): 1.03 µmol/kg | IC50 (P388): 0.31 nM

CO[C@@]12C(COC(N)=O)C3=C(C(=O)C(C)=C(Nc4nc(C)cs4)C3=O)N1CC1NC12 (some centres undefined)
IC50 (Nucleic Acid [1]): 3.13 nM | IC50 (Nucleic Acid [2]): 1.74 nM | IC50 (Nucleic Acid [3]): 1.32 nM | IC50 (P388): 0.5 nM

CO[C@@]12C(COC(N)=O)C3=C(C(=O)C(C)=C(Nc4ccc([N+](=O)[O-])cc4)C3=O)N1CC1NC12 (some centres undefined)
IC50 (Nucleic Acid [1]): 1.53 nM | IC50 (Nucleic Acid [2]): 0.59 nM | IC50 (Nucleic Acid [3]): 0.42 nM | IC50 (P388): 0.44 nM

CO[C@@]12C(COC(N)=O)C3=C(C(=O)C(C)=C(Nc4ccc(F)cc4)C3=O)N1CC1NC12 (some centres undefined)
IC50 (Nucleic Acid [1]): 1.77 nM | IC50 (Nucleic Acid [2]): 3.03 nM | IC50 (Nucleic Acid [3]): 1.63 nM | IC50 (P388): 3.03 nM

COC1=C(C)C(=O)C2=C(C1=O)[C@@H](COC(N)=O)[C@@]1(OC)[C@H]3N[C@H]3CN21 [MITOMYCIN A]
IC50 (Nucleic Acid [1]): 0.63 nM | IC50 (Nucleic Acid [2]): 0.22 nM | IC50 (Nucleic Acid [3]): 0.052 nM | MED (Mus musculus): 0.14 µmol/kg | IC50 (P388): 0.24 nM

CO[C@@]12[C@H](COC(N)=O)C3=C(C(=O)C(C)=C(N)C3=O)N1C[C@@H]1N[C@@H]12 [MITOMYCIN]
IC50 (Nucleic Acid [1]): 32.2 nM | IC50 (Nucleic Acid [2]): 14.8 nM | IC50 (Nucleic Acid [3]): 13 nM | IC50 (P388): 50.8 nM
